Data: publication PMC7383892 (Epilepsia, 2020)
Entries after “also recorded” stand apart in the source; their conditions may differ. Like-named read-outs stand apart in the source and are kept apart here. Marks after values point to notes of the source that are not given here.

Key:
Lennox–Gastaut syndrome = settings: stable dosages over a 3-year period; cited from earlier work
[1] = target: human recombinant GABAA receptor α4β2γ2 (Homo sapiens, UniProt P18507+P48169); test: Two-electrode voltage clamp in Xenopus oocytes, α4β2γ2; assay type: cell-based; settings: TEVC; for Potentiation of the GABA (EC20) response on α4β2γ2 receptors: oocytes, Padsevonil 10 and 30 µmol/L, Ro 15-4513 1 µmol/L
Outline: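 Human recombinant receptors expressed in Xenopus oocytes; automated two-electrode voltage clamp at −60 mV in frog Ringer (115 mM NaCl, 2.5 mM KCl, 1.8 mM CaCl₂, 10 mM HEPES, pH 7.2). Two 20 s GABA (EC₂₀) control applications 6 min apart; test compound pre-incubated 6 min, then co-applied with GABA for 20 s. Potentiation is I(GABA+drug)/I(GABA); EC50 from sigmoidal nonlinear fit.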

photosensitive epilepsy = settings: cited from earlier work
[2] = target: recombinant human GABAARs (α1β2γ2) (Homo sapiens, UniProt P14867+P18507); assay type: cell-based; settings: for Function relative efficacy, normalized toward zolpidem (1 µmol/L): Padsevonil 10 µmol/L; for Cl− currents evoked in the absence of GABA: no GABA, concentrations up to 30 µmol/L
[3] = target: human recombinant GABAA receptor α1β2γ2 (Homo sapiens, UniProt P14867+P18507); test: Two-electrode voltage clamp in Xenopus oocytes, α1β2γ2; assay type: cell-based; settings: for Function relative efficacy, normalized toward chlordiazepoxide (10 µmol/L): Padsevonil 10 µmol/L, GABA EC20, TEVC, α1β2γ2
[4] = target: human recombinant GABAA receptor α2β2γ2 (Homo sapiens, UniProt P18507+P47869); test: Two-electrode voltage clamp in Xenopus oocytes, α2β2γ2; assay type: cell-based; settings: for Function relative efficacy, normalized toward chlordiazepoxide (10 µmol/L): Padsevonil 10 µmol/L, GABA EC20, TEVC, α2β2γ2
[5] = target: human recombinant GABAA receptor α3β2γ2 (Homo sapiens, UniProt P18507+P34903); test: Two-electrode voltage clamp in Xenopus oocytes, α3β2γ2; assay type: cell-based; settings: for Function relative efficacy, normalized toward chlordiazepoxide (10 µmol/L): Padsevonil 10 µmol/L, GABA EC20, TEVC, α3β2γ2
[6] = target: human recombinant GABAA receptor α5β2γ2 (Homo sapiens, UniProt P18507+P31644); test: Two-electrode voltage clamp in Xenopus oocytes, α5β2γ2; assay type: cell-based; settings: for Function relative efficacy, normalized toward chlordiazepoxide (10 µmol/L): Padsevonil 10 µmol/L, GABA EC20, TEVC, α5β2γ2
Outline: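 Human α5β2γ2 receptors expressed in oocytes. GABA (EC₂₀) was applied twice for 20 s, 6 min apart, as control. Test compound (1 nmol/L–30 µmol/L) was preincubated 6 min, then co-applied with GABA for 20 s. EC₅₀ came from a sigmoidal fit of data normalized to maximal potentiation. Efficacy at 10 µmol/L was normalized to chlordiazepoxide 10 µmol/L. Mean ± SEM, n = 6–26.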

[7] = test system: native GABAARs in cultured rat primary cortical neurons; assay type: cell-based; settings: manual patch clamp, rat primary neuronal cultures, GABA at EC20 as printed
SV2A [8] = settings: cited from earlier work
[9] = target: B isoform of SV2 proteins; settings: cited from earlier work
[10] = target: C isoform of SV2 proteins; settings: cited from earlier work
[11] = target: recombinant GABAARs, benzodiazepine (BZD) binding site; settings: cited from earlier work
SV2A [12] = settings: cited from earlier work; remark: listed apart in the source
BZD site of GABAARs = settings: cited from earlier work
[13] = test system: PTZ-induced clonic seizures; settings: repeated = twice daily for 4 consecutive days; cited from earlier work
[14] = test system: treatment-resistant focal epilepsy; settings: Phase IIa proof-of-concept trial; cited from earlier work

Sequence of human recombinant GABAA receptor α4β2γ2 (P48169 36-554): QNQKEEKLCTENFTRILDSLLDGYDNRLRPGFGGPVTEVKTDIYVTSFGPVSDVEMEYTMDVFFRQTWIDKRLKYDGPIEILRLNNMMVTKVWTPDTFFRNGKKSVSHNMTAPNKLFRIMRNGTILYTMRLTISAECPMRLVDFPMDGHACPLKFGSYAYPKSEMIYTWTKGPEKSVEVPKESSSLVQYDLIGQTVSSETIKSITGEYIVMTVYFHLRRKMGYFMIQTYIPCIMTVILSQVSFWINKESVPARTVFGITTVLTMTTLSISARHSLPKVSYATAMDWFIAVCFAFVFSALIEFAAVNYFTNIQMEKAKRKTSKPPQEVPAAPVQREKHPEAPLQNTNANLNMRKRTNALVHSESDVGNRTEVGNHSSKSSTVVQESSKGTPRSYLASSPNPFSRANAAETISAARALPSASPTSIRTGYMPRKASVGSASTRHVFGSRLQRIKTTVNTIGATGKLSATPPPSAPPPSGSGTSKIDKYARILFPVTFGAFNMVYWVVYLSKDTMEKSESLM
Sequence of human recombinant GABAA receptor α4β2γ2 (P47870 25-512 partner limits assumed): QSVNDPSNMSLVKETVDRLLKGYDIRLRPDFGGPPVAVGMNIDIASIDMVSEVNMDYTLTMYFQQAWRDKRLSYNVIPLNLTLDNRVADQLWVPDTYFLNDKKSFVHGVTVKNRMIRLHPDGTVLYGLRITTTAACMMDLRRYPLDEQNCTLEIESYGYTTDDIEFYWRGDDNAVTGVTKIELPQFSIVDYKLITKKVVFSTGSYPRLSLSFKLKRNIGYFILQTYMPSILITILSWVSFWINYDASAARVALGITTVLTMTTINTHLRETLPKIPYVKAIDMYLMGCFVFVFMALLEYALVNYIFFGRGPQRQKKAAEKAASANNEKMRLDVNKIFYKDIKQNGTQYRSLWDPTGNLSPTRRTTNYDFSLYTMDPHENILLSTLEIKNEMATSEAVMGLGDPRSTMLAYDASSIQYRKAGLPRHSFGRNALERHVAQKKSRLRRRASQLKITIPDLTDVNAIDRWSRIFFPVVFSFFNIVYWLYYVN
Sequence of human recombinant GABAA receptor α4β2γ2 (P18507 40-475): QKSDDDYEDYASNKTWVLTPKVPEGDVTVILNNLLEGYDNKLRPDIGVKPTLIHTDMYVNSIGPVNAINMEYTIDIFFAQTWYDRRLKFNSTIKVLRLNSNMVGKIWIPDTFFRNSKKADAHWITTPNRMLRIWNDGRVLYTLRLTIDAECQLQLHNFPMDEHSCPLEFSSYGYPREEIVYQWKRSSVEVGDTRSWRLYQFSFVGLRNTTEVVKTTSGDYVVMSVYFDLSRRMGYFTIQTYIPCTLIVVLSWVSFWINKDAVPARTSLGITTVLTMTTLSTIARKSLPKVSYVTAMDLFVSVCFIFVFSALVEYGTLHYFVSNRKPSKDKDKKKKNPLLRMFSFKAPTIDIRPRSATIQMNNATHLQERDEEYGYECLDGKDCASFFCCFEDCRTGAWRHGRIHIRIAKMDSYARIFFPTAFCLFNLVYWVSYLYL
Sequence of recombinant human GABAARs (α1β2γ2) (P14867 28-456): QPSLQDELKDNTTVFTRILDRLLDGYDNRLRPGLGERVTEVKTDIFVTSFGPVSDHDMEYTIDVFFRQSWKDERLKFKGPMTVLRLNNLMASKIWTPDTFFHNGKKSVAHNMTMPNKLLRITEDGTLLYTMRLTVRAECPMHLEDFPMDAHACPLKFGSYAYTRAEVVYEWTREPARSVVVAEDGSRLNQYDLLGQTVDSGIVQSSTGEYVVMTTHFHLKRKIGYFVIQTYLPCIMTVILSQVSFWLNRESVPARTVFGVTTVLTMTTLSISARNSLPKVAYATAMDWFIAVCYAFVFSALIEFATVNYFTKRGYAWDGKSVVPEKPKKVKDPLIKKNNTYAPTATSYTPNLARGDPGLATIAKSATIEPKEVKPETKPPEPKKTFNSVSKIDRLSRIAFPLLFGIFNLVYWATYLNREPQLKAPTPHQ
Sequence of recombinant human GABAARs (α1β2γ2) (P47870 25-512 partner limits assumed): as the sequence (P47870 25-512 partner limits assumed) above
Sequence of recombinant human GABAARs (α1β2γ2) (P18507 40-475): as the sequence (P18507 40-475) above
Sequence of human recombinant GABAA receptor α1β2γ2 (P14867 28-456): as the sequence (P14867 28-456) above
Sequence of human recombinant GABAA receptor α1β2γ2 (P47870 25-512 partner limits assumed): as the sequence (P47870 25-512 partner limits assumed) above
Sequence of human recombinant GABAA receptor α1β2γ2 (P18507 40-475): as the sequence (P18507 40-475) above
Sequence of human recombinant GABAA receptor α3β2γ2 (P34903 29-492): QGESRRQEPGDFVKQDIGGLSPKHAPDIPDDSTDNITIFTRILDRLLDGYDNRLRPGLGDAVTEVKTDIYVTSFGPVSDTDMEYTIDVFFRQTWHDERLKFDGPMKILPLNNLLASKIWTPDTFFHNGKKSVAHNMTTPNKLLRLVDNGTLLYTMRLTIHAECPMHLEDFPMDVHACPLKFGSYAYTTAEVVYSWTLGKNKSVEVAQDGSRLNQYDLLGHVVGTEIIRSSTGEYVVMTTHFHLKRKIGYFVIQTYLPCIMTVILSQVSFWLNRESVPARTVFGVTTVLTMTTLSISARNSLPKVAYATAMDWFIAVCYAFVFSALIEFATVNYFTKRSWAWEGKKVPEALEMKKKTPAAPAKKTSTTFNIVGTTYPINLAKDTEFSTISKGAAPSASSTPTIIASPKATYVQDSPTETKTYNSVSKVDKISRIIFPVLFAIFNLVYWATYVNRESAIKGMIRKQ
Sequence of human recombinant GABAA receptor α3β2γ2 (P47870 25-512 partner limits assumed): as the sequence (P47870 25-512 partner limits assumed) above
Sequence of human recombinant GABAA receptor α3β2γ2 (P18507 40-475): as the sequence (P18507 40-475) above
Sequence of human recombinant GABAA receptor α5β2γ2 (P31644 32-462): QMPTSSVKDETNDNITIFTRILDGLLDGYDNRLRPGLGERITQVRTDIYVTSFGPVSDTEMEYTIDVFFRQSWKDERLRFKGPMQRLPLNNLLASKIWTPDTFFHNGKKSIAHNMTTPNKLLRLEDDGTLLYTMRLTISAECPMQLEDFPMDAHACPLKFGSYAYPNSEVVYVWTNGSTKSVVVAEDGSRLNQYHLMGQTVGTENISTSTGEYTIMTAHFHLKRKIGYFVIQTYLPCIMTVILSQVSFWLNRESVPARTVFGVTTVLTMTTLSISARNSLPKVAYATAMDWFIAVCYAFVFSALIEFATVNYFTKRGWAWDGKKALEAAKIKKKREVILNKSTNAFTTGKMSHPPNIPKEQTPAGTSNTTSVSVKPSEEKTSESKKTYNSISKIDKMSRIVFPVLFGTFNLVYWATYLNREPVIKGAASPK
Sequence of human recombinant GABAA receptor α5β2γ2 (P47870 25-512 partner limits assumed): as the sequence (P47870 25-512 partner limits assumed) above
Sequence of human recombinant GABAA receptor α5β2γ2 (P18507 40-475): as the sequence (P18507 40-475) above
Sequence of human recombinant GABAA receptor α2β2γ2 (P47869 29-451): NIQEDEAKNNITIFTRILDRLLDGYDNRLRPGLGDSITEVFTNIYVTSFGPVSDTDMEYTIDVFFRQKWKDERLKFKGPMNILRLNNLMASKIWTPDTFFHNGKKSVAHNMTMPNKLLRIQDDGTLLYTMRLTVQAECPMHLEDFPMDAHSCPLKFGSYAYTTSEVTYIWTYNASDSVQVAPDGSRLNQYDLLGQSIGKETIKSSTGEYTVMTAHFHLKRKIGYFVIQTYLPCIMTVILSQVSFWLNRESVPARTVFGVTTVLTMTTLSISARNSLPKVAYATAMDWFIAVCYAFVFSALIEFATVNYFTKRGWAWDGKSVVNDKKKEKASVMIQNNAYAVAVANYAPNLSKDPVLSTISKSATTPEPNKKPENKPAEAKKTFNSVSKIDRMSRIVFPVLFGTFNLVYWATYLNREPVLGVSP
Sequence of human recombinant GABAA receptor α2β2γ2 (P47870 25-512 partner limits assumed): as the sequence (P47870 25-512 partner limits assumed) above
Sequence of human recombinant GABAA receptor α2β2γ2 (P18507 40-475): as the sequence (P18507 40-475) above

CN1C(=O)CC(=O)N(c2ccccc2)c2cc(Cl)ccc21 [Clobazam]
Seizure control / tolerance development (Lennox–Gastaut syndrome): sustained seizure control

CCOC(=O)c1ncn2c1CN(C)C(=O)c1cc(N=[N+]=[N-])ccc1-2 [Ro 15‐4513, reference compound]
Potentiation of the GABA (EC20) response on α4β2γ2 receptors [1]: potentiated

COCc1c(C(=O)OC(C)C)ncc2[nH]c3ccc(OCc4ccccc4)cc3c12 [Abecarnil]
Clinical efficacy / tolerance development (photosensitive epilepsy): without development of tolerance

COCc1nn2c(CN3C[C@@H](CC(F)(F)Cl)CC3=O)c(C(F)(F)F)nc2s1 [Padsevonil, (4R)‐4‐(2‐chloro‐2,2‐difluoroethyl)‐1‐{[2‐(methoxymethyl)‐6‐(trifluoromethyl)imidazo[2,1‐b][1,3,4]thiadiazol‐5‐yl]methyl}pyrrolidin‐2‐one]
EC50 [2]: 0.138 ± 0.029 µM | Effect on maximal activation of the receptor ([2]; GABA 30 µmol/L (EC90), data not shown): does not overstimulate the receptor | Potentiation of the GABA (agonist) response ([2]; GABA at EC20 set to 100%, patch clamp, human α1β2γ2 in CHO): 167% | Function relative efficacy, normalized toward zolpidem (1 µmol/L) ([2]; GABA EC20, patch clamp, same cell): 41 ± 4% | Function relative efficacy, normalized toward zolpidem (1 µmol/L) ([2]; GABA EC20, patch clamp, same cell, listed as padsevonil): 41% | Relative efficacy, GABA EC20 response as % of that of zolpidem (1 µmol/L) ([2]; Padsevonil 30 µmol/L, GABA EC20, patch clamp, same cell): 35% | Cl− currents evoked in the absence of GABA [2]: did not elicit | Cl− currents evoked in the absence of GABA ([2]; listed as padsevonil): did not evoke | EC50 [3]: 0.295 µM | Function relative efficacy, normalized toward chlordiazepoxide (10 µmol/L) [3]: 60 ± 6% | Function relative efficacy, normalized toward chlordiazepoxide (10 µmol/L) ([3]; listed as padsevonil): 60% | Higher potency for receptors with α1 or α5 subunits than for those with α2 or α3 subunits ([3]; TEVC, oocytes, α1/α5 versus α2/α3): approximately sixfold | EC50 [4]: 1.74 ± 0.258 µM | Function relative efficacy, normalized toward chlordiazepoxide (10 µmol/L) [4]: 26 ± 4 (n = 13) ^b % | Function relative efficacy, normalized toward chlordiazepoxide (10 µmol/L) ([4]; listed as padsevonil): 26% | EC50 [5]: 2.09 ± 0.227 µM | Function relative efficacy, normalized toward chlordiazepoxide (10 µmol/L) [5]: 56 ± 6 (n = 18) ^b % | Function relative efficacy, normalized toward chlordiazepoxide (10 µmol/L) ([5]; listed as padsevonil): 56% | Potentiation of the GABA (EC20) response on α4β2γ2 receptors [1]: did not potentiate; also recorded: does not activate | Potentiation of the GABA (EC20) response on α4β2γ2 receptors ([1]; listed as padsevonil): no activity was observed | Function EC50, potentiation of GABA EC20 ([1]; α4β2γ2 in Xenopus oocytes): No potentiation | EC50 [6]: 0.281 ± 0.073 µM | Function relative efficacy, normalized toward chlordiazepoxide (10 µmol/L) [6]: 41 ± 10 (n = 10) ^b % | Function relative efficacy, normalized toward chlordiazepoxide (10 µmol/L) ([6]; listed as padsevonil): 41% | pEC50, potentiation of neuronal GABAAR activity [7]: 6.68 | Dissociation kinetics from SV2A (SV2A [8]; compared with LEV and BRV): significantly slower dissociation kinetics | Affinity for SV2A relative to LEV (SV2A [8]; radioligand displacement): ~2000 fold | Affinity for SV2A relative to brivaracetam (BRV) (SV2A [8]; radioligand displacement): approximately 100 fold | pKi SV2A (SV2A [8]; radioligand displacement): 8.5 | pKi SV2B [9]: 7.9 | pKi SV2C [10]: 8.5 | pKi benzodiazepine (BZD) binding site [11]: 6.4 | SV2A occupancy ED50 (SV2A [12]; in vivo, mice): 0.2 mg/kg | SV2A occupancy at doses highly active in models of drug-resistant epilepsy (SV2A [12]; nonclinical studies): > 95% | BZD site occupancy ED50 (BZD site of GABAARs; in vivo, mice): 36 mg/kg | Occupancy on GABAARs at doses highly active in models of drug-resistant epilepsy (BZD site of GABAARs; nonclinical studies): < 20% | Tolerance: increase of PTZ seizure threshold after acute versus repeated dosing [13]: tolerance was not developed | Clinical efficacy [14]: robust efficacy

Cc1ccc(-c2nc3ccc(C)cn3c2CC(=O)N(C)C)cc1 [zolpidem, Zolpidem, reference compound]
Potentiation of the GABA (EC20) response on α4β2γ2 receptors [1]: insensitive
